# Key:
# [1] = Acute toxicity in rat; format: organism-based; conditions: in vivo
# Rattus norvegicus = assay: Antiarrhythmic activity in aconitine-intoxicated iv dosed Ivanovas rat assessed as inhibition of ventricular dysfunction; format: functional, Heart
# Outline: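 Male Ivanovas rats (300–350 g) were anaesthetised with urethane 1.25 g/kg ip. Compound was given iv at 5 mg/kg 5 min before saphenous vein infusion of aconitine ([…], 0.1 ml/min). Lead II ECG was recorded every 30 s. Read-out was aconitine per 100 g causing ventricular extrasystoles, tachycardia and fibrillation versus untreated controls. Used 24 rats/compound; Student's t-test.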
# Mus musculus = assay: Antianxiety activity in ip dosed Albino mouse assessed as increase in locomotor activity after 30 mins relative to Diazepam; format: functional
SMILES,LD50 [1],LD100 increase (Rattus norvegicus),Ratio (Mus musculus)
N#Cc1c(NC(=S)NC(=O)c2ccccc2)sc2c1CCCC2,175 mg/kg,84%,10
COc1cccc(NC(=O)c2c(N)sc3c2CCCC3)c1,121 mg/kg,–,4
COc1cccc(-n2nnc3sc4c(c3c2=O)CCCC4)c1,124 mg/kg,75%,4
N#Cc1c(N)sc2c1CCCC2,152 mg/kg,–,1
N#Cc1c(NC(=O)CCl)sc2c1CCCC2,194 mg/kg,73.1%,3
COc1cccc(-n2c(=S)[nH]c3sc4c(c3c2=O)CCCC4)c1,210 mg/kg,76%,3
COc1cccc(NC(=O)c2c(NC(=O)c3ccccc3)sc3c2CCCC3)c1,236 mg/kg,67.9%,2
COc1cccc(NC(=O)c2c(NC(=O)/C=C/c3ccccc3)sc3c2CCCC3)c1,276 mg/kg,74.6%,5
COc1cccc(-n2c(-c3ccccc3)nc3sc4c(c3c2=O)CCCC4)c1,136 mg/kg,70.1%,5
COc1cccc(-n2c(/C=C/c3ccccc3)nc3sc4c(c3c2=O)CCCC4)c1,243 mg/kg,82%,7
N#Cc1c(NC(=O)/C=C/c2ccccc2)sc2c1CCCC2,186 mg/kg,77.5%,5
N=c1oc(-c2ccccc2)nc2sc3c(c12)CCCC3,224 mg/kg,68.15%,3
N=c1oc(/C=C/c2ccccc2)nc2sc3c(c12)CCCC3,244 mg/kg,80.1%,6
N#Cc1c(-n2c(O)csc2=N)sc2c1CCCC2,274 mg/kg,82.1%,12
N#Cc1c(N2C(=O)C=CC2=O)sc2c1CCCC2,234 mg/kg,–,3
N=c1c2c3c(sc2nc(S)n1C(=O)c1ccccc1)CCCC3,221 mg/kg,84.3%,5
N#Cc1c(/N=C/c2ccccc2)sc2c1CCCC2,246 mg/kg,73.6%,2
N#Cc1c(N2C(=S)N=C(c3ccccc3)OC2c2ccccc2)sc2c1CCCC2 (centres undefined),297 mg/kg,84%,16
O=C1CC2(CCCC2)CC(=O)N1CCCCN1CCN(c2ncccn2)CC1 [BUSPIRONE],113 mg/kg,–,–
CCN(CC)CC(=O)Nc1c(C)cccc1C [LIDOCAINE],–,65%,–
CCN(CC)CCNC(=O)c1ccc(N)cc1 [PROCAINAMIDE],–,65%,–

# Source: ChEMBL document CHEMBL1629505, “Antiarrhythmic, serotonin antagonist and antianxiety activities of novel substituted thiophene derivatives synthesized from 2-amino-4,5,6,7-tetrahydro-N-phenylbenzo[b]thiophene-3-carboxamide” (Eur J Med Chem, 2010)
